Most compounds without a hit are left out; they make up all but 3.5% or so of the library.
MrgX1 allo act = positive allosteric modulators of MrgX1, primary screen, HEK293 cells, Fluo-4 calcium flux; B-score at 10 µM; hit rate 0.63% among 310,000; FDSS; stronger effect = higher value; Mas-related G-protein coupled receptor member X1 (Homo sapiens), Q96LB2;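 active means plate-corrected calcium response at least 3 library SD above typical, normal starting fluorescence, not activating the receptor alone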;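 further: compound read alongside a low EC10 to EC30 dose of BAM8-22 agonist; peak minus trough fluorescence over baseline measured at the second addition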
Target sequence (Q96LB2 whole entry, looked up): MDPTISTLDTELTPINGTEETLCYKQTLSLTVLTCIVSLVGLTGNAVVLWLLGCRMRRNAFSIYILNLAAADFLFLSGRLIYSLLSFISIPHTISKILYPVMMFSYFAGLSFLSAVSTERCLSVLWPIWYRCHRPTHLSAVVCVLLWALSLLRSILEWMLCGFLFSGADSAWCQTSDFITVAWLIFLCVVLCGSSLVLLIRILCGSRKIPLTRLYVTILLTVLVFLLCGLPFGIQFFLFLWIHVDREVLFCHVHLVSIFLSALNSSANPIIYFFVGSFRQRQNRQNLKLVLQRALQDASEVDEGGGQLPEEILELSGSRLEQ
MrgX1 ag = agonists of human MrgX1 receptor, primary screen, HEK293 cells, Fluo-4 calcium flux. Mas-related G-protein coupled receptor member X1 (Homo sapiens), Q96LB2. hit rate 0.44% among 310,000. Fluo-4 calcium fluorescence, agonist mode; stronger effect = higher value. B-score at 10 µM. AID 588627, 2011;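 active means calcium response B-score plate-corrected fluorescence ratio at least 3 library SD, with starting fluorescence B-score inside 5 SD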
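System – MrgX1-expressing HEK293 cells · Incubation – cells plated overnight, dye loaded 0.5 h 37 °C, 0.5 h room temperature · Technique – kinetic Fluo-4 NW fluorescence of intracellular calcium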
RGS4 pot = RGS4 potentiators or activators, primary screen, cell-based, HEK293 M3R inducible RGS4, calcium flux | carbachol calcium flux Fluo4; stronger effect = lower value | AID 463111, 2010 | hit rate 0.92% among 310,000 | B-score at 10 µM;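 active means B-score of the integrated calcium signal more than 4 SD below the library mean, with starting fluorescence not abnormally high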;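 further: negative B-score means reduced calcium response which marks RGS4 activation or potentiation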
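Assay system: HEK293 FlpIn-TREx cells, stable M3R, doxycycline-inducible RGS4 / Probe or stimulus: carbachol, ECmax concentration / Times: overnight RGS4 induction, 30 min dye load 37 °C, 20 min compound RT / Signal: kinetic calcium fluorescence imaging with Fluo4-AM dye, 2 µM / Measure: Agonist-evoked peak-minus-minimum fluorescence over baseline, integrated ratio, B score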
RGS4 inh = RGS4 inhibitors, primary screen, cell-based, HEK293 M3R inducible RGS4, calcium flux; Regulator of G-protein signaling 4 (Homo sapiens), P49798; Fluo-4 calcium flux; stronger effect = higher value; triggered by carbachol at its EC20; B-score at 10 µM; hit rate 0.45% among 310,000; AID 463165, 2010;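 active means B-score, a plate-corrected calcium signal, over three deviations above library mean, with baseline fluorescence within five deviations of library mean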;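 further: RGS4 expression induced by doxycycline in cells with stable M3 receptor; B-score is computed from the integrated fluorescence ratio over baseline after carbachol; higher B-score means a larger calcium signal and so more RGS4 inhibition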
Target sequence (P49798 whole entry, looked up): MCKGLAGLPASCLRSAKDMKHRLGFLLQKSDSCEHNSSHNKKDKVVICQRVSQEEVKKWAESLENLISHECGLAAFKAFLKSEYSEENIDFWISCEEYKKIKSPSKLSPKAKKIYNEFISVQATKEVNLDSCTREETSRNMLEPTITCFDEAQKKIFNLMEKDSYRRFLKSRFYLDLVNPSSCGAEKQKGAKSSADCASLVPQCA
MrgX1 antag = antagonists of human MrgX1 receptor, primary screen, HEK293 cells, Fluo-4 calcium flux. Mas-related G-protein coupled receptor member X1 (Homo sapiens), Q96LB2. BAM8-22 antagonism; stronger effect = lower value. B-score at 10 µM. hit rate 1.3% among 310,000. AID 588676, 2011;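 active means calcium-response B-score plate-corrected more than 3 library SD below zero, starting fluorescence within 5 deviations, no agonist response on first addition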;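 further: peak minus trough fluorescence over baseline after final BAM8-22 challenge near maximal dose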
MrgX1 ant reconf = MrgX1 receptor antagonists, duplicate retest, confirmation, HEK293 cells, Fluo-4 calcium flux; hit rate 19% among 2,300; remaining BAM8-22 calcium response % of control (stronger effect = lower value), % at 10 µM; shares compounds with MrgX1 antag; BAM8-22 calcium flux; stronger effect = lower value;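 active means remaining agonist calcium response no higher than 100% minus 3 SD of agonist-only control wells, with starting fluorescence near control levels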;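 further: agonist BAM8-22 given at a near maximal EC90 to ECmax level; peak minus minimum fluorescence divided by baseline after agonist addition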
HEK293 Ca flux = nonspecific calcium signal in parental HEK293, confirmation, counter-screen for MrgX1 antagonist project, parental HEK293 cells, Fluo-4 calcium flux; shares compounds with MrgX1 antag; Fluo-4 calcium fluorescence, FDSS; fluorescence ratio F(max-min)/F0 at 10 µM; hit rate 2% among 4,000; AID 624111, 2012;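 active means duplicate-averaged calcium fluorescence ratio at least three times the standard deviation of buffer wells, a nonspecific response in parental cells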
HEK293 Ca counter = calcium response in parental HEK293 cells, primary screen, counter-screen for MrgX1 allosteric activator project, cell-based, Fluo-4 calcium flux, duplicate. shares compounds with MrgX1 antag. fluorescence ratio F(max-min)/F0 at 10 µM. Fluo-4 fluorescence ratio; stronger effect = higher value. hit rate 0.4% among 4,000. AID 624114, 2012;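 active means calcium fluorescence ratio, averaged over duplicates, at least 3 SD of the buffer-well ratio, meaning a nonspecific response in receptor-free cells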;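 further: untransfected parental HEK293 lacking MrgX1 used as counterscreen for MrgX1 allosteric activators; fluorescence change taken during the second addition on a kinetic imager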
HEK293 Ca cntr2 = calcium response in parental HEK293 cells, primary screen, counter-screen for MrgX1 agonist project, cell-based, Fluo-4 calcium flux, duplicate, agonist mode; shares compounds with MrgX1 antag; Fluo-4 calcium fluorescence (FDSS); stronger effect = higher value; fluorescence ratio F(max-min)/F0 at 10 µM; hit rate 8.7% among 4,000; AID 624115, 2012;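 active means calcium fluorescence ratio at least three times the spread of buffer wells, meaning a non-specific response in parental cells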
Numbers without * were called inactive; i = inactive; . = no result shown.

SMILES | MrgX1 allo act | MrgX1 ag | RGS4 pot | RGS4 inh | MrgX1 antag | MrgX1 ant reconf | HEK293 Ca flux | HEK293 Ca counter | HEK293 Ca cntr2
Cc1[nH]c2ccccc2c1SCCN | i | i | i | i | -7.5* | i | i | i | i
O=C(Nc1ccc2cn[nH]c2c1)c1c(Cl)cccc1Cl | i | i | i | i | i | . | . | . | .
NC(=O)c1ccc(SCC(=O)OCC(=O)NCc2ccco2)c([N+](=O)[O-])c1 | i | i | i | i | i | . | . | . | .
O=C(NCCc1cccc(F)c1)C1CCN(S(=O)(=O)c2ccccc2)CC1 | i | i | i | i | i | . | . | . | .
COc1ccc(C(=O)Oc2ccc3c(C)cc(=O)oc3c2C(C)=O)cc1 | i | i | i | i | -4.6* | i | i | i | i
Oc1c(/C=N/c2ccccn2)sc2ccccc12 | i | i | i | i | -6.7* | 69%* | i | i | i
CCOC(=O)c1cnc(Nc2nc3ccccc3o2)nc1CSc1nnc(C)s1 | i | i | i | i | -5.3* | i | i | i | i
CCN=C1SC(C(=O)Nc2cccc(Cl)c2)CC(=O)N1CC (configuration not stated) | i | i | i | i | i | . | . | . | .
O=C(NCCCN1CCCC1)c1ccc(CS(=O)(=O)c2c(Cl)cccc2Cl)o1 | i | i | i | i | i | . | . | . | .
CNC(=O)CSc1nnc(-c2ccco2)n1-c1cccc(OC)c1 | i | i | i | i | i | . | . | . | .
CCCOc1ccc(OCCCCNC(C)CC)cc1 (configuration not stated) | i | i | i | i | i | . | . | . | .
CCCn1nnnc1SCC(=O)NCc1ccc(OC)cc1 | i | i | i | i | -6.8* | i | i | i | i
COc1ccc(Cc2nc3ccc(C(=O)NCC(C)(C)OC)cc3o2)cc1 | i | i | i | i | -6.3* | i | i | i | i
O=C(Nc1ccccc1C(=O)Nc1ccncc1)c1cccc([N+](=O)[O-])c1 | i | i | i | i | i | . | . | . | .
O=C(COC(=O)c1cnccn1)NCCc1ccc(Cl)cc1Cl | i | i | i | i | -5.9* | i | i | i | i
CCOc1ccc(C(C)=O)cc1CSc1nc2nc(C)cc(C)n2n1 | i | i | i | i | -5.7* | 69%* | i | i | i
CCN(CC(=O)Nc1c(F)cccc1F)C(=O)c1cnccn1 | i | i | i | i | i | . | . | . | .
COC(=O)c1ccc(NC(=O)CSc2ccccc2)cc1 | i | i | i | i | -5.9* | i | i | i | i
CN(CCCNC(=O)c1cc2c(=O)[nH]c3ccccc3c2n1C)Cc1ccccc1 | i | i | i | i | -5.7* | i | i | i | i
Nc1nc2c(s1)COc1ccccc1-2 | i | i | i | i | i | . | . | . | .
CCOC(=O)C1CN(S(C)(=O)=O)c2cc(CC(=O)OC)ccc2O1 (configuration not stated) | i | i | i | i | i | . | . | . | .
O=C(CCC(=O)OCC(=O)c1ccc(-c2ccccc2)cc1)Nc1cccc2cccnc12 | i | i | i | i | i | . | . | . | .
CSc1nc2ccc(NC(=O)C3CCCO3)cc2s1 (configuration not stated) | i | i | i | i | -6.8* | i | i | i | i
O=C(CSc1nnc(CNC(=O)c2ccccc2)o1)NCc1ccccc1Cl | i | i | i | i | -6.6* | i | i | i | i
NC(=O)c1ccc(NC(=O)C2CCCO2)cc1 (configuration not stated) | i | i | i | i | -5.9* | i | i | i | i
SMILES | MrgX1 allo act | MrgX1 ag | RGS4 pot | RGS4 inh | MrgX1 antag | MrgX1 ant reconf | HEK293 Ca flux | HEK293 Ca counter | HEK293 Ca cntr2
O=C(CSc1nc2ccccc2[nH]1)c1c[nH]c2ccccc12 | i | i | i | i | -5.7* | i | i | i | i
COc1ccccc1NC(=O)C1=C(C)Nc2nc(-c3ccc(N(C)C)cc3)nn2C1c1ccncc1 (configuration not stated) | i | i | . | . | i | . | . | . | .
CCN(CC)S(=O)(=O)c1cccc(-c2nnc(SCC(N)=O)n2C)c1 | i | i | i | i | -6.7* | 84%* | i | i | i
Brc1ccccc1C1CC(c2ccccc2)=Nc2ccccc2N1 (configuration not stated) | i | i | i | i | i | . | . | . | .
COCC(=O)Nc1cc(C(=O)Nc2cccc(C)c2C)ccc1Cl | i | i | i | i | i | . | . | . | .
CCN1C(=O)/C(=C2\SC(=S)N(c3c(C)n(C)n(-c4ccccc4)c3=O)C2=O)c2ccccc21 | i | i | i | i | i | . | . | . | .
COC(=O)C1CSc2[nH]c(=O)sc2C1c1ccccc1 (configuration not stated) | i | i | i | i | -5.7* | i | i | i | i
COc1ccc(NC(=O)CSc2nnc(NC(=O)c3ccco3)s2)cc1OC | i | i | i | i | i | . | . | . | .
C(=C\c1ccccc1)/CN1CCN(c2ncnc3c2oc2ccccc23)CC1 | i | i | i | i | -7.3* | 47%* | i | i | i
Cc1cccc(NS(=O)(=O)c2nnc(NC(=O)C3CCCCC3)s2)c1 | i | i | i | i | i | . | . | . | .
Fc1cccc(Cc2noc(CN3CCSCC3)n2)c1 | i | i | i | i | i | . | . | . | .
